Compounds with a hit are over-represented: about 2.4% of the library has one in this group of screens.
Neddylation inh: inhibitors of human cullin neddylation; P61081+Q13564; TR-FRET cullin neddylation, biochemical; inhibition, % at 25 µM; hit rate 0.58% among 360,000; in the data active means inhibition above about 36%
TPT1 inh: inhibitors of Candida albicans tRNA 2'-phosphotransferase TPT1 | hit rate 0.81% among 300,000 | inhibition, % at 5 µM | recombinant caTPT1, FP RNA substrate dephosphorylation;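 active means inhibition above the mean of all tested compounds plus 3 SD, set per screening campaign, cut at about 24% in these data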;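 further: plate controls were DMSO alone for no effect and ferristatin control at 100 nM for full effect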
CSN deneddyl inh: inhibitors of human CSN-mediated cullin deneddylation | Q92905 | Purified CSN, SCF-Nedd8-OG deneddylation, fluorescence polarization | inhibition, % at 12.5 µM | hit rate 0.38% among 360,000 | AID 651999;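 active means pattern-corrected inhibition above about 35%, with an unprinted fluorescence ratio check between 0.5 and 1.5, limit read from the data, passing the limit was not always enough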;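 further: 0% = enzyme with substrate and 100% = substrate without enzyme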
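assay system = purified human Csn5 enzyme expressed in HEK293T cells | amount = 0.24 nM enzyme | buffer or medium = Tris/NaCl/DTT buffer, pH 7.5 | reagent = 10 nM SCFSkp2-Nedd8OG | compound = one concentration, 12.5 µM, 0.25% DMSO | times = 90 min reaction at room temperature | signal = FP | read-out basis = % inhibition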
Rin1-Abl PPI inh: human Rin1-Abl interaction inhibition | AID 588664 | TR-FRET Rin1/Abl binding, biochemical | P00519+Q13671 | inhibition, % at 7.35 µM | hit rate 0.4% among 360,000; in the data active means inhibition above about 5%, passing the limit was not always enough
HNF4A DNA FP: change in binding of human HNF4 alpha to DNA; HNF4a-FITC DNA binding, fluorescence polarization, 1 h; activity change, % at 10 µM; P41235; hit rate 0.3% among 360,000; in the data active means activity change above about 30%, passing the limit was not always enough
Rpn11 inh: blocks the human proteasome subunit Rpn11; O00487; human 26S proteasome, Ub4-pepOG fluorescence polarization; 20S core pre-blocked with epoxomicin; inhibition, % at 20 µM; hit rate 0.59% among 360,000;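 active means inhibition at 20 µM, scaled to each plate's controls, above about 33%, limit read from the data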
TPT1 inh confirm: TPT1 (C. albicans) inhibition, confirmation | shares compounds with TPT1 inh | recombinant caTPT1, fluorescence polarization, RNase T1 coupled | inhibition, % at 5 µM | hit rate 74% among 2,400;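 active means inhibition above the primary screen limit, the mean inhibition of all tested compounds plus 3 SD, cut at about 25% in these data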
RNase T1 counter: RNase T1 inhibition in TPT1 counter-screen; shares compounds with TPT1 inh; RNase T1 cleavage, fluorescence polarization, 1536-well; inhibition, % at 5 µM; hit rate 83% among 2,400;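 active means inhibition above the solvent-only control well mean plus 3 SD, limit set per screening run, cut at about 23% in these data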;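 further: plate controls were DMSO wells with enzyme for no effect and wells without RNase T1 for full effect; inhibitors block cleavage so intact labeled substrate keeps polarization high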
Rpn11 confirm: Rpn11 inhibition confirmation, single concentration; inhibition, % at 20 µM; hit rate 29% among 1,900; shares compounds with Rpn11 inh; AID 602318; purified human 26S proteasome, Ub4-pepOG fluorescence polarization; proteasome pretreated with epoxomicin
MMP-2 inh: blocks human MMP-2, flagging nonselective RPN11 hits | shares compounds with Rpn11 inh | recombinant MMP-2, FRET peptide cleavage fluorescence | inhibition, % at 20 µM | hit rate 4% among 1,900;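 further: human MMP-2 activated beforehand with APMA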
Thrombin FP: counter-screen for RPN11 inhibitors: inhibition of bovine thrombin | hit rate 13% among 1,900 | shares compounds with Rpn11 inh | bovine thrombin cleavage of Ub4-pepOG, fluorescence polarization | inhibition, % at 20 µM;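 active means mean inhibition at least 40% at 20 µM, or signal 3 deviations below plate average, so some actives read negative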;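 further: plate controls were thrombin with DMSO for no effect and buffer wells lacking thrombin for full effect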
Numbers without * were called inactive; / = no result shown; + = active, no number. Unless noted, no stated cut-off is given here; in the data, active means inhibition above about 40%; inactive means the rest.

SMILES	Neddylation inh	TPT1 inh	CSN deneddyl inh	Rin1-Abl PPI inh	HNF4A DNA FP	Rpn11 inh	TPT1 inh confirm	RNase T1 counter	Rpn11 confirm	MMP-2 inh	Thrombin FP
COc1cc(/C=C2/C(=N)N3C(=NC2=O)SN=C3S(C)(=O)=O)ccc1OC(=O)c1ccco1	-93	25*	31	0	51*	69*	32*	36*	67*	13	39
CCN1/C(=C\C=C2\C(=O)N(C)C(=S)N2C)Sc2ccccc21	-24	47*	9	0	32	55*	60*	73*	3	-15	-3
COc1ccc(C2CC(c3ccccc3)=NN2c2ccc(N)cc2)cc1 (configuration not stated)	/	29*	-5	-1	19	48*	38*	51*	37	36	16
N#Cc1c(-c2ccco2)cc(-c2ccc(F)cc2)nc1N	/	25*	27	2	44*	73*	30*	38*	50*	-2	38
COc1cccc(C(=O)NCCS(=O)(=O)NCc2ccccn2)c1	3	4	1	0	-2	2	/	/	/	/	/
O=C1NC(=O)/C(=C/c2ccccn2)S1	0	-3	0	1	-7	-4	/	/	/	/	/
C=CCOc1ccc(/C=N/O)cc1Cl	1	-4	-9	-2	-1	-7	/	/	/	/	/
Cc1ccc(C(=O)CSc2nc(-c3ccccc3)ccc2C#N)cc1	-273	24	5	0	5	/	/	/	/	/	/
Cc1sc2nc(CSc3nc4ccccc4c(=O)n3CCCN3CCOCC3)[nH]c(=O)c2c1C	-2	57*	17	-2	34*	50*	67*	77*	89*	-33	38
COCCCn1c(=O)/c(=C\c2ccccc2OC(C)C)s/c1=C(/C#N)C(=O)Nc1ccc(C(=O)O)cc1	3	39*	44	1	26	99*	19	58*	-85	-38	+
CC1CCC2C(C1)OS(=O)(=O)NC2(C)C (configuration not stated)	/	-4	/	/	/	/	/	/	/	/	/
CC(C)c1ccc(N=C2NN=C(c3cccs3)CS2)cc1	-7	40*	13	-4	27	80*	42*	50*	-1	-1	3
O=c1[nH]c(CNCc2cccnc2)nc2ccccc12	0	-1	-1	7	2	3	/	/	/	/	/
O=C(CC1Sc2ccccc2NC1=O)NNc1cccc(Cl)c1Cl (configuration not stated)	0	/	4	-2	-2	1	/	/	/	/	/
COc1ccc(CNC(=O)CN(C(=O)c2csnn2)c2ccc(F)cc2)cc1	-5	1	-2	0	1	1	/	/	/	/	/
COc1ccc(/C=C2\SC(=S)N(NC(=O)c3ccncc3)C2=O)cc1OC	/	6	/	/	/	/	/	/	/	/	/
O=C(Cn1c(=O)n(-c2ccccc2)c(=O)c2sccc21)N1CCCC1	-1	2	2	0	-2	4	/	/	/	/	/
O=C1Nc2ccccc2CCc2ccccc21	-21	/	0	1	-1	-2	/	/	/	/	/
COc1cc([N+](=O)[O-])cc(/C=N/NC(=O)c2cncc(Br)c2)c1O	-37	42*	12	-3	10	60*	43*	59*	49*	16	29
O=C(NN1C(=O)/C(=C/C=C/c2ccco2)SC1=S)c1ccncc1	16	86*	46	6	-46	77*	58*	36*	123*	55*	54*
CCN(CC)c1ccc2cc(C(N)=O)c(=O)oc2c1	48*	40*	12	-7	35	40*	36*	45*	11	-43	5
COc1ccc(CCC(=O)N(C)CC(=O)Nc2ccc(N3CCOCC3)cc2)cc1	0	2	-5	-2	3	-2	/	/	/	/	/
O=C(Nc1nc2nc(-c3ccccc3)cc(=O)n2[nH]1)c1ccccc1	1	-7	-3	2	1	3	/	/	/	/	/
Cc1cccc2sc(NC(=O)C3CCCN(S(=O)(=O)c4cccc5nonc45)C3)nc12 (configuration not stated)	-88	43*	6	2	21	58*	39*	49*	41*	-27	-19
CCN1CCc2c(sc(NC(=O)c3ccc(S(=O)(=O)N(CC)c4ccccc4)cc3)c2C(N)=O)C1	13	97*	11	-4	29	58*	103*	107*	76*	-246	11
SMILES	Neddylation inh	TPT1 inh	CSN deneddyl inh	Rin1-Abl PPI inh	HNF4A DNA FP	Rpn11 inh	TPT1 inh confirm	RNase T1 counter	Rpn11 confirm	MMP-2 inh	Thrombin FP
CCCC1=NN2C(=N)/C(=C\c3ccc(SCc4ccco4)o3)C(=O)N=C2S1	-21	43*	76*	6	30	124*	47*	60*	40*	-5	23
COc1cc2c(cc1O)CCN(C(=O)CSc1nncn1C)[C@@H]2C	-4	/	-1	2	2	-11	/	/	/	/	/
COc1cc([N+](=O)[O-])cc(/C=N/NC(=O)c2cc(-c3ccccc3)nc3ccccc23)c1O	1	41*	24	-3	17	89*	29*	45*	68*	31	11
CC(SCc1nc2sc3c(c2c(=O)[nH]1)CCCC3)C(=O)Nc1ccccn1 (configuration not stated)	38	32*	5	0	24	45*	39*	50*	39	-4	29
Cc1c([C@@H]2C[C@H]3CN(Cc4cccc(Cl)c4)C(=O)[C@]34CCCN24)cnn1C	6	32*	7	1	21	45*	34*	48*	38	-33	5
C/C(=N\Nc1nc(-c2cc(C)ccc2C)cs1)c1cc2c(ccc3ccccc32)oc1=O	38	28*	-13	1	12	46*	33*	45*	14	-12	-9
O=C(NN1C(=O)/C(=C/c2ccc(O)c([N+](=O)[O-])c2)SC1=S)c1ccccc1Cl	-136	75*	22	4	28	71*	55*	66*	51*	-8	42*
CCCNC(=S)N1CCN(CC)CC1	-2	-1	-9	3	2	1	/	/	/	/	/
COc1ccccc1-c1nc(C(=O)NCC2CCCO2)cc2c1[nH]c1ccccc12 (configuration not stated)	31	1	4	0	5	14	/	/	/	/	/
